According to ChEMBL document CHEMBL3351676, “Polyyne hybrid compounds from Notopterygium incisum with peroxisome proliferator-activated receptor gamma agonistic effects” (J Nat Prod, 2014):
Active and inactive are the calls of the source. The calls are words filed in the database; no cut-off is given here.

What was measured:
RAW264.7 = assay: Inhibition of LPS and IFNgamma-induced nitric oxide production in mouse RAW264.7 cells incubated for 16 hrs by Griess assay; type: functional, cell-based
Summary of the method: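 RAW 264.7 macrophages stimulated with LPS plus IFN-γ to induce iNOS. Compounds dissolved in DMSO and diluted in PBS. Nitrite in supernatants measured by Griess assay against a sodium nitrite standard curve after 16 h. Activity expressed relative to LPS/IFN-γ/0.1% DMSO control; L-NMMA as positive control. Eight concentrations, at least three independent experiments, each in duplicate.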

[1] = molecular target: T1, Peroxisome proliferator-activated receptor gamma (Homo sapiens) (UniProt P37231); assay: Agonist activity at human PPARgamma expressed in HEK293 cells assessed as induction of receptor activation at 10 uM incubated for 18 hrs by luciferase reporter gene assay relative to untreated control; type: cell-based
T1 sequence (whole entry): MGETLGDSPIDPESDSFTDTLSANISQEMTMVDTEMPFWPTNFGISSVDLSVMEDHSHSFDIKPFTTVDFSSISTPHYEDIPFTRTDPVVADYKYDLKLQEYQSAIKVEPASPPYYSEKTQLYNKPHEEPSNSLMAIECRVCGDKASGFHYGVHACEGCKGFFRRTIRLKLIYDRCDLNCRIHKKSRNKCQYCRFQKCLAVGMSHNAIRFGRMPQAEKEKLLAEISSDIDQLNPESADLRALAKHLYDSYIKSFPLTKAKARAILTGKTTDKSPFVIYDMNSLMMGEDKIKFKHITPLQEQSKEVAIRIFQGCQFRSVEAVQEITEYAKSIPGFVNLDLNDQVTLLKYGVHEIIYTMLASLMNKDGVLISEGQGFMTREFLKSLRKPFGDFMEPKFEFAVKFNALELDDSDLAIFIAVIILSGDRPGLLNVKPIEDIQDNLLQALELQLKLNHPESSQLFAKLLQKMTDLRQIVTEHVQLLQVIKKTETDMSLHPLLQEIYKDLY
Summary of the method: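 HEK-293 cells in DMEM with 10% FBS, transfected by calcium phosphate with human PPARγ1 plasmid, tk-PPREx3-luc reporter and pEGFP-N1. After 6 h, replated in phenol-red-free DMEM with charcoal-stripped FBS. Treated 18 h; DMSO ≤0.1% as solvent control. Firefly luciferase luminescence normalized to EGFP fluorescence per well.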

Structure (SMILES)	inhibition (RAW264.7)	Activity [1]
C=C[C@@H](O)C#CC#C[C@H](/C=C\CCCCCCC)O[C@]1(C)CCC[C@]2(C)CC[C@@H](C(C)(C)O)C[C@H]21	inactive	–
C=C[C@H](C#CC#C[C@@H](O)/C=C\CCCCCCC)O[C@]1(C)CCC[C@]2(C)CC[C@@H](C(C)(C)O)C[C@H]21	inactive	–
C=C[C@H]1OCc2cc3cc(OC)c(O)cc3c(C#C[C@@H](O)/C=C\CCCCCCC)c21	inactive	–
C=C[C@H](C#CC#C[C@@H](O)/C=C\CCCCCCC)O[C@]1(C)CC[C@@H](C(C)C)[C@@H](O)[C@@H]2[C@@](C)(O)CC[C@]21O	inactive	inactive
C=C[C@H](C#CC#C[C@@H](O)/C=C\CCCCCCC)O[C@]1(C)CC[C@@H](O)[C@]2(C)CC[C@@H](C(C)C)[C@@H](O)[C@H]21	inactive	–
C=C[C@@H](O)C#CC#C[C@H](/C=C\CCCCCCC)O[C@]1(C)CC[C@@H](O)[C@]2(C)CC[C@H](C(C)C)[C@H](O)[C@H]21	inactive	inactive
C=C[C@@H](O)C#Cc1c2c(cc3cc(OC)c(O)cc13)CO[C@H]2/C=C\CCCCCCC	inactive	inactive
C=C[C@@H](O)C#CC#C[C@H](/C=C\CCCCCCC)O[C@]1(C)CC[C@@H](C(C)C)[C@@H](O)[C@@H]2[C@@](C)(O)CC[C@]21O	inactive	inactive
C=C[C@H](C#CC#C[C@@H](O)/C=C\CCCCCCC)O[C@]1(C)CC[C@@H](O)[C@]2(C)CC[C@H](C(C)C)[C@H](O)[C@H]21	inactive	inactive
C=C[C@@H](O)C#CC#C[C@H](/C=C\CCCCCCC)O[C@]1(C)CC[C@@H](O)[C@]2(C)CC[C@@H](C(C)C)[C@@H](O)[C@H]21	inactive	inactive
